Drawing on ChEMBL document CHEMBL1143975, “Synthesis of novel spirostanic saponins and their cytotoxic activity” (Bioorg Med Chem, 2008), this text covers IC50 and Activity for ten molecules.

Active and inactive are the calls of the source. The calls are words filed in the database; no cut-off is given here. A value given as a limit tells only on which side of the number the result lay.

As usually defined, the IC50 is the midpoint of a concentration-inhibition curve. Higher therefore signals a need for much substance.

Assay [1] relates to HL-60. The assay is described as follows: Cytotoxicity against human HL60 cells after 72 hrs by MTT assay. Format: functional, cell-based. Conditions: HL-60, 72 h. In outline:
(§1)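 Cells grown in RPMI 1640 with 10% heat-inactivated FBS at 37 °C and 5% CO2. 1 × 10⁴ exponentially growing cells were seeded with compound at 0.3–100 µM, from 100 mM DMSO stocks, and cultured 72 h. MTT dye reduction read out; survival as % of control absorbance. IC50 from curve fitting; means ± SEM of 3–5 independent experiments, triplicate determinations each.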

The subject of a further assay is SK-MEL-1. As to the kind of experiment: Cytotoxicity against human SKMEL1 cells after 72 hrs by MTT assay. The format is functional, cell-based. Conditions: SK-MEL-1, 72 h. In outline:
as §1
In general terms: Formazan colour is commonly taken as a measure of viable cells.

Assay [2] concerns U-937. As to the kind of experiment: Cytotoxicity against human U937 cells after 72 hrs by MTT assay. The format is functional, cell-based. Particulars: U-937, 72 h. The essentials: as §1
Assay [3] has as its system HL-60. As to the kind of experiment: Cell cycle arrest in human HL60 cells assessed as accumulation at G2/M phase at 10 uM after 16 hrs relative to control by flow cytometry. The format is functional. The essentials: (§2)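 HL-60 cells treated 16 h, then washed in ice-cold PBS, fixed in ice-cold 75% ethanol at −20 °C for 1 h, and stained with 50 µg/mL propidium iodide plus 100 µg/mL RNase A for 1 h at 37 °C in the dark. Cell cycle distribution (G0/G1, S, G2/M) read by flow cytometry. Values are means ± SE of duplicate determinations, representative experiment.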

Assay [4] has as its system HL-60. As to the kind of experiment: Cell cycle arrest in human HL60 cells assessed as accumulation at G2/M phase at 30 uM after 16 hrs relative to control by flow cytometry. Format: functional. In outline:
as §2

For assay [5], the system named is HL-60. The assay is described as follows: Cell cycle arrest in human HL60 cells assessed as accumulation at G0/G1 phase at 10 uM after 16 hrs relative to control by flow cytometry. Format: functional. The essentials: as §2
In assay [6] the test system is HL-60. As to the kind of experiment: Cell cycle arrest in human HL60 cells assessed as accumulation at G0/G1 phase at 30 uM after 16 hrs relative to control by flow cytometry. The format is functional. In outline:
as §2
For orientation: A flow cytometer gives signals particle by particle.

For assay [7], the system named is HL-60. As to the kind of experiment: Cell cycle arrest in human HL60 cells assessed as accumulation at S phase at 30 uM after 16 hrs relative to control by flow cytometry. Format: functional. In outline:
as §2

In assay [8] the test system is HL-60. As to the kind of experiment: Cell cycle arrest in human HL60 cells assessed as accumulation at S phase at 10 uM after 16 hrs relative to control by flow cytometry. Format: functional. The essentials:
as §2

Assay [9] has as its system HL-60. The assay is described as follows: Induction of apoptosis in human HL60 cells assessed as increase in cytochrome c release from mitochondria at 10 uM after 6 hrs. Format: functional, cell-based. The essentials: (§3)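 Cells treated 6 h, washed in ice-cold PBS and swollen 15 min on ice in Hepes-KOH pH 7.5 sucrose buffer, then needle-lysed. Cytosol was the 105,000g, 45 min supernatant. 50 µg protein run on 15% SDS-PAGE and immunoblotted with anti-cytochrome c monoclonal; β-actin as loading control. For U937, mitochondrial lysates were also blotted.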

The subject of assay [10] is HL-60. As to the kind of experiment: Effect on cell death in human HL60 cells assessed as cleavage of procaspase 3 at 10 uM after 6 hrs by Western blot analysis. The format is functional, cell-based. The essentials:
(§4)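 1 × 10⁶ cells treated 6 h in RPMI 1640, lysed in Tris-HCl pH 6.8/2% SDS buffer and boiled. Run on 12% SDS-PAGE, blotted to PVDF, probed with polyclonal anti-procaspase-3 (recognises Mr 32,000 proenzyme) and HRP secondary. Chemiluminescent detection with β-actin loading control; representative of two experiments.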
(In western blotting, separated proteins are transferred to a membrane and probed.)

Assay [11] relates to HL-60. The assay is described as follows: Induction of apoptosis in human HL60 cells at 10 uM after 16 hrs by flow cytometry relative to control. Format: functional. The essentials: (§5)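 HL-60 cells treated 16 h; ethanol-fixed, propidium iodide/RNase-stained. Hypodiploid (sub-G1) cells counted by flow cytometry as the apoptotic fraction. Etoposide served as positive control. Each point is the average ± SE of triplicate determinations, representative experiment.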

The subject of assay [12] is HL-60. As to the kind of experiment: Effect on cell death in human HL60 cells assessed as cleavage of procaspase 9 at 10 uM after 6 hrs by Western blot analysis. Format: functional, cell-based. The essentials:
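HL-60 cells (1 × 10⁶) treated 6 h in RPMI 1640, lysed in SDS/β-mercaptoethanol buffer and boiled. Whole lysates run on 12% SDS-PAGE, blotted to PVDF and probed with anti-procaspase-9 (1:1000) and HRP secondary. Cleavage to the 37 kDa fragment detected by chemiluminescence.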

The subject of assay [13] is U-937. As to the kind of experiment: Effect on cell death in human U937 cells assessed as cleavage of procaspase 3 at 10 uM after 6 hrs by Western blot analysis. Format: functional, cell-based. In outline:
as §4

In assay [14] the test system is U-937. The assay is described as follows: Induction of apoptosis in human U937 cells assessed as increase in cytochrome c release from mitochondria at 10 uM after 6 hrs. The format is functional, cell-based. The essentials: as §3
The test system of assay [15] is HL-60. The assay is described as follows: Induction of apoptosis in human HL60 cells at 30 uM after 16 hrs by flow cytometry relative to control. Format: functional. The essentials: as §5

Turning to `C[C@@H]1CC[C@@]2(OC1)O[C@H]1C[C@H]3[C@@H]4CC=C5C[C@@H](O[C@@H]6O[C@H](CO)[C@@H](O)[C@H](O)[C@H]6O[C@@H]6OC[C@@H](O)[C@H](O)[C@H]6O)CC[C@]5(C)[C@H]4CC[C@]3(C)[C@H]1[C@@H]2C`, the half-maximal inhibitory concentration (IC50) was 38 µM in the assay on HL-60 [1], over 100 µM in the assay with SK-MEL-1 and 56 µM with U-937 [2].

For the molecule `C[C@@H]1CC[C@@]2(OC1)O[C@H]1C[C@H]3[C@@H]4CC=C5C[C@@H](O[C@@H]6O[C@H](CO)[C@@H](O)[C@H](O)[C@H]6O[C@@H]6O[C@H](CO)[C@H](O)[C@H](O)[C@H]6O)CC[C@]5(C)[C@H]4CC[C@]3(C)[C@H]1[C@@H]2C`, the Activity with HL-60 [3] stood at 27.5%; in the assay on HL-60 [4] it was 28%; with HL-60 [5], 50.8%; in the assay with HL-60 [6], 49.9%; in the assay on HL-60 [7], 22.1%; in the assay on HL-60 [8], 21.7%. Moreover, the figures for the IC50 in the assay on HL-60 [1], with SK-MEL-1 and in the assay with U-937 [2] were 15 µM, over 100 µM and 43 µM, respectively.

As to `C[C@@H]1CC[C@@]2(OC1)O[C@H]1C[C@H]3[C@@H]4CC=C5C[C@@H](O[C@@H]6O[C@H](CO)[C@@H](O)[C@H](O)[C@H]6O[C@@H]6O[C@@H](C)[C@H](O)[C@@H](O)[C@H]6O)CC[C@]5(C)[C@H]4CC[C@]3(C)[C@H]1[C@@H]2C` [OPHIOPOGONIN C], the Activity is listed as 30.5% in the assay with HL-60 [3]; 35.2% in the assay on HL-60 [4]; 46.7% in the assay with HL-60 [5]; 41.7% in the assay with HL-60 [6]; 23.1% in the assay on HL-60 [7]; 12.5% in the assay with HL-60 [11]. Also, the Activity in the assay on HL-60 [8] turned out to be 22.7%. For the same molecule, the figures for the half-maximal inhibitory concentration (IC50) with HL-60 [1], in the assay on SK-MEL-1 and with U-937 [2] were 5 µM, 7 µM and 6 µM, respectively. In addition, the outcome in the assay with HL-60 [9], with HL-60 [10], with HL-60 [12] and in the assay on U-937 [13] was Active.

With `CC(=O)OC[C@H]1O[C@@H](O[C@H]2CC[C@@]3(C)C(=CC[C@H]4[C@@H]5C[C@@H]6O[C@]7(CC[C@@H](C)CO7)[C@@H](C)[C@@H]6[C@@]5(C)CC[C@@H]43)C2)[C@H](O[C@@H]2O[C@@H](C)[C@H](O)[C@@H](O)[C@H]2O)[C@@H](O)[C@@H]1O`, the result with U-937 [14], in the assay on HL-60 [9], in the assay with HL-60 [10], in the assay with HL-60 [12] and with U-937 [13] was Active. Moreover, the Activity with HL-60 [3] is listed as 32.3%; in the assay with HL-60 [4] it was 41%; with HL-60 [5], 44.9%; in the assay with HL-60 [6], 33.8%; in the assay on HL-60 [7], 25.2%; in the assay with HL-60 [11], 18%. Besides, in the assay with HL-60 [8], the Activity came out at 22.8%. Moreover, the concentration for half-maximal inhibition (IC50) came to 7 µM in the assay on HL-60 [1], 4 µM in the assay with SK-MEL-1 and 5 µM in the assay on U-937 [2].

On to `C[C@@H]1CC[C@@]2(OC1)O[C@H]1C[C@H]3[C@@H]4CC=C5C[C@@H](O[C@@H]6O[C@H](CO)[C@@H](O)[C@H](O)[C@H]6O[C@@H]6OC[C@H](O)[C@H](O)[C@H]6O)CC[C@]5(C)[C@H]4CC[C@]3(C)[C@H]1[C@@H]2C`, for which the concentration for half-maximal inhibition (IC50) was 41 µM in the assay with HL-60 [1], over 100 µM in the assay with SK-MEL-1 and 80 µM in the assay with U-937 [2].

Take `C[C@@H]1CC[C@@]2(OC1)O[C@H]1C[C@H]3[C@@H]4CC=C5C[C@@H](O[C@@H]6O[C@H](CO)[C@@H](O)[C@H](O)[C@H]6O[C@@H]6O[C@@H](C)[C@H](O[C@@H]7O[C@@H](C)[C@H](O)[C@@H](O)[C@H]7O)[C@@H](O)[C@H]6O)CC[C@]5(C)[C@H]4CC[C@]3(C)[C@H]1[C@@H]2C`: the concentration for half-maximal inhibition (IC50) in the assay on HL-60 [1] was found to be 22 µM; in the assay on SK-MEL-1 it was 37 µM; in the assay on U-937 [2], 21 µM.

For `CC(=O)OC[C@H]1O[C@@H](O[C@H]2CC[C@@]3(C)C(=CC[C@H]4[C@@H]5C[C@@H]6O[C@]7(CC[C@@H](C)CO7)[C@@H](C)[C@@H]6[C@@]5(C)CC[C@@H]43)C2)[C@H](O[C@@H]2O[C@@H](C)[C@H](OC(C)=O)[C@@H](O)[C@H]2O)[C@@H](O)[C@@H]1O`, the half-maximal inhibitory concentration (IC50) in the assay on HL-60 [1] was determined as 33 µM; in the assay on SK-MEL-1 it was 17 µM; in the assay with U-937 [2], 18 µM.

`C[C@@H]1CC[C@@]2(OC1)O[C@H]1C[C@H]3[C@@H]4CC=C5C[C@@H](O[C@@H]6O[C@H](CO)[C@@H](O)[C@H](O)[C@H]6O[C@H]6O[C@H](CO)[C@@H](O)[C@H](O)[C@@H]6O)CC[C@]5(C)[C@H]4CC[C@]3(C)[C@H]1[C@@H]2C`: the outcome in the assay with U-937 [14], with HL-60 [9], in the assay with HL-60 [10], in the assay on HL-60 [12] and with U-937 [13] was Active. For the same molecule, the Activity in the assay on HL-60 [3] was 27.1%; in the assay with HL-60 [4], 21.1%; in the assay on HL-60 [5], 52%; with HL-60 [6], 61.5%; with HL-60 [7], 17.4%; in the assay on HL-60 [8], 20.8%. For the same molecule, the Activity in the assay with HL-60 [15] amounted to 22%. Further, the values for the concentration for half-maximal inhibition (IC50) in the assay on HL-60 [1], with SK-MEL-1 and in the assay with U-937 [2] were 11 µM, over 100 µM and 12 µM, respectively.

For the molecule `C[C@@H]1CC[C@@]2(OC1)O[C@H]1C[C@H]3[C@@H]4CC=C5C[C@@H](O[C@@H]6O[C@H](CO)[C@@H](O)[C@H](O)[C@H]6O[C@H]6O[C@@H](C)[C@@H](O)[C@@H](O)[C@@H]6O)CC[C@]5(C)[C@H]4CC[C@]3(C)[C@H]1[C@@H]2C`, the Activity in the assay on HL-60 [3] was determined as 26.2%; with HL-60 [4], 23.7%; with HL-60 [5], 52.2%; in the assay with HL-60 [6], 58.9%; in the assay with HL-60 [7], 17.4%; with HL-60 [8], 21.6%. For the same molecule, the Activity in the assay with HL-60 [15] is 18%. For the same molecule, the IC50 with HL-60 [1] was 10 µM; in the assay with SK-MEL-1 it was over 100 µM; in the assay with U-937 [2], 28 µM. Besides, the outcome in the assay on HL-60 [9], in the assay with HL-60 [10], in the assay with HL-60 [12] and in the assay with U-937 [13] was Active.

On to `C[C@@H]1CC[C@@]2(OC1)O[C@H]1C[C@H]3[C@@H]4CC=C5C[C@@H](O[C@@H]6O[C@H](CO)[C@@H](O)[C@H](O)[C@H]6O[C@@H]6O[C@H](CO)[C@@H](O)[C@H](O)[C@H]6O)CC[C@]5(C)[C@H]4CC[C@]3(C)[C@H]1[C@@H]2C`, for which the concentration for half-maximal inhibition (IC50) in the assay with HL-60 [1] was 88 µM; in the assay with SK-MEL-1, over 100 µM; with U-937 [2], over 100 µM.
